Assays:
Assay type in all cases: cell-based
[1] = target: Misshapen-like kinase 1 (Homo sapiens) (UniProt Q8N4C8); experiment: Inhibition of ZC3 Lys2 labeling site in human A-375 cells at 0.5 uM by KiNativ Profiling analysis relative to control
[2] = target: Epidermal growth factor receptor (Homo sapiens) (UniProt P00533); experiment: Inhibition of EGFR ACT labeling site harbouring LLGAEEKEYHAEGGKVPIK in human A-375 cells at 5 uM by KiNativ Profiling analysis relative to control
In short: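 Live A375 melanoma cells were treated with compound at 0.5 or 5 μM, then lysed. Lysates were labeled with a lysine-reactive ATP or ADP-biotin probe. The read-out was protection of each kinase probe-labeling site from labeling, relative to control.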

[3] = target: Serine/threonine-protein kinase Nek6 (Homo sapiens) (UniProt Q9HC98); experiment: Inhibition of NEK6 Lys2 labeling site in human A-375 cells at 5 uM by KiNativ Profiling analysis relative to control
Sequence of Serine/threonine-protein kinase Nek6 (Homo sapiens) (Q9HC98 whole entry): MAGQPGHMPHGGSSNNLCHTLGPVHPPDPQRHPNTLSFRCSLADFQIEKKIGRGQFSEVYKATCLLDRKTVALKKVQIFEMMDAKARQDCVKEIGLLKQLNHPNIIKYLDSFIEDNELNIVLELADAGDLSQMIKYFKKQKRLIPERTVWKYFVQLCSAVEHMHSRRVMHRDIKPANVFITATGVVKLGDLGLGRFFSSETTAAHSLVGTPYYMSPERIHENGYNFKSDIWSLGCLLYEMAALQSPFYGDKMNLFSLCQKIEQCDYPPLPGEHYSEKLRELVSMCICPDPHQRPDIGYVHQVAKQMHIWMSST

[4] = target: T1, Kinase suppressor of Ras 1 (Homo sapiens) (UniProt Q8IVT5); experiment: Inhibition of KSR1 ACT labeling site harbouring SKNVFYDNGK in human A-375 cells at 0.5 uM by KiNativ Profiling analysis relative to control
T1 sequence (whole entry): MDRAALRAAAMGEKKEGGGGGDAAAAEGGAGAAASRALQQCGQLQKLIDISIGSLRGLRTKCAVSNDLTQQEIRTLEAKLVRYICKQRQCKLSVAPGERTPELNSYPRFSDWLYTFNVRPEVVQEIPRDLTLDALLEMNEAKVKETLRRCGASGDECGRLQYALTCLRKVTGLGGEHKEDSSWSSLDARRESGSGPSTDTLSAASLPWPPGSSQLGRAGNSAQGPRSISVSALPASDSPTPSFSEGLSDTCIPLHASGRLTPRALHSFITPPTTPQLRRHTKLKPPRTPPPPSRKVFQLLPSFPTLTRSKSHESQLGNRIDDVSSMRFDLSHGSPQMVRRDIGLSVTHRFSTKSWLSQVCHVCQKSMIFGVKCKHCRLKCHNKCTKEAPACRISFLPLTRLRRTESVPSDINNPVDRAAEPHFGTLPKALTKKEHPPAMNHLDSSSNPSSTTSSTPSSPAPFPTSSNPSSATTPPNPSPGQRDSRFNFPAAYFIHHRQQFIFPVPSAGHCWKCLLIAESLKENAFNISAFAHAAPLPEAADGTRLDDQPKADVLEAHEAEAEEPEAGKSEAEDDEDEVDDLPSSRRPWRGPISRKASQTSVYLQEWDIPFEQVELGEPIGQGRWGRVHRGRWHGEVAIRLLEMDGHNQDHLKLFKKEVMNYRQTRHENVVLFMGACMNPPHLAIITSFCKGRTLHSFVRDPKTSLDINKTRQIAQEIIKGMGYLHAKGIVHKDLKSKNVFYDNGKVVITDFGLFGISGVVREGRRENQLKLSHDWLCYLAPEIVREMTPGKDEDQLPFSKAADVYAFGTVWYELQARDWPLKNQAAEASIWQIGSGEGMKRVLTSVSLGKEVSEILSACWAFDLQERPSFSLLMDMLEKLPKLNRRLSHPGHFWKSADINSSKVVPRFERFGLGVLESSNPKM

[5] = target: T2, Serine/threonine-protein kinase Nek8 (Homo sapiens) (UniProt Q86SG6); experiment: Inhibition of NEK8 Lys2 labeling site in human A-375 cells at 0.5 uM by KiNativ Profiling analysis relative to control
T2 sequence (whole entry): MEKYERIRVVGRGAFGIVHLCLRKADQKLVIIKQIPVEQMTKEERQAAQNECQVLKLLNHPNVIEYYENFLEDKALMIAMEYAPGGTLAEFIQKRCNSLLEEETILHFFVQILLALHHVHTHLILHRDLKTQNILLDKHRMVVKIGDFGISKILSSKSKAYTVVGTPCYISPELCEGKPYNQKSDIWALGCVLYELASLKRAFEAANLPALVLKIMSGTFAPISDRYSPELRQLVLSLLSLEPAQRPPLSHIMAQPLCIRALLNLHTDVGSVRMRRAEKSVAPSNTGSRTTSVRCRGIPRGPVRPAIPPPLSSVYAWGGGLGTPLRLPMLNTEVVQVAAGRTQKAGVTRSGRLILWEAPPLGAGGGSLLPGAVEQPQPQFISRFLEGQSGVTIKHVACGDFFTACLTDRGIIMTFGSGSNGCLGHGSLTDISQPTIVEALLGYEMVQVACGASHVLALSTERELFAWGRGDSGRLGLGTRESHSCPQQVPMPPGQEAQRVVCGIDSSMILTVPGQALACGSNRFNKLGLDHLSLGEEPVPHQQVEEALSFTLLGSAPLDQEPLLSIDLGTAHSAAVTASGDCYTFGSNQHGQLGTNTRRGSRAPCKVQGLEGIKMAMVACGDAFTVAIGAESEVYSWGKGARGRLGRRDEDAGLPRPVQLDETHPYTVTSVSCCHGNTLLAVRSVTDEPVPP

[6] = target: Serine/threonine-protein kinase WNK2 (Homo sapiens) (UniProt Q9Y3S1); experiment: Inhibition of Wnk2 ACT labeling site in human A-375 cells at 0.5 uM by KiNativ Profiling analysis relative to control
Sequence of Serine/threonine-protein kinase WNK2 (Homo sapiens) (Q9Y3S1 whole entry): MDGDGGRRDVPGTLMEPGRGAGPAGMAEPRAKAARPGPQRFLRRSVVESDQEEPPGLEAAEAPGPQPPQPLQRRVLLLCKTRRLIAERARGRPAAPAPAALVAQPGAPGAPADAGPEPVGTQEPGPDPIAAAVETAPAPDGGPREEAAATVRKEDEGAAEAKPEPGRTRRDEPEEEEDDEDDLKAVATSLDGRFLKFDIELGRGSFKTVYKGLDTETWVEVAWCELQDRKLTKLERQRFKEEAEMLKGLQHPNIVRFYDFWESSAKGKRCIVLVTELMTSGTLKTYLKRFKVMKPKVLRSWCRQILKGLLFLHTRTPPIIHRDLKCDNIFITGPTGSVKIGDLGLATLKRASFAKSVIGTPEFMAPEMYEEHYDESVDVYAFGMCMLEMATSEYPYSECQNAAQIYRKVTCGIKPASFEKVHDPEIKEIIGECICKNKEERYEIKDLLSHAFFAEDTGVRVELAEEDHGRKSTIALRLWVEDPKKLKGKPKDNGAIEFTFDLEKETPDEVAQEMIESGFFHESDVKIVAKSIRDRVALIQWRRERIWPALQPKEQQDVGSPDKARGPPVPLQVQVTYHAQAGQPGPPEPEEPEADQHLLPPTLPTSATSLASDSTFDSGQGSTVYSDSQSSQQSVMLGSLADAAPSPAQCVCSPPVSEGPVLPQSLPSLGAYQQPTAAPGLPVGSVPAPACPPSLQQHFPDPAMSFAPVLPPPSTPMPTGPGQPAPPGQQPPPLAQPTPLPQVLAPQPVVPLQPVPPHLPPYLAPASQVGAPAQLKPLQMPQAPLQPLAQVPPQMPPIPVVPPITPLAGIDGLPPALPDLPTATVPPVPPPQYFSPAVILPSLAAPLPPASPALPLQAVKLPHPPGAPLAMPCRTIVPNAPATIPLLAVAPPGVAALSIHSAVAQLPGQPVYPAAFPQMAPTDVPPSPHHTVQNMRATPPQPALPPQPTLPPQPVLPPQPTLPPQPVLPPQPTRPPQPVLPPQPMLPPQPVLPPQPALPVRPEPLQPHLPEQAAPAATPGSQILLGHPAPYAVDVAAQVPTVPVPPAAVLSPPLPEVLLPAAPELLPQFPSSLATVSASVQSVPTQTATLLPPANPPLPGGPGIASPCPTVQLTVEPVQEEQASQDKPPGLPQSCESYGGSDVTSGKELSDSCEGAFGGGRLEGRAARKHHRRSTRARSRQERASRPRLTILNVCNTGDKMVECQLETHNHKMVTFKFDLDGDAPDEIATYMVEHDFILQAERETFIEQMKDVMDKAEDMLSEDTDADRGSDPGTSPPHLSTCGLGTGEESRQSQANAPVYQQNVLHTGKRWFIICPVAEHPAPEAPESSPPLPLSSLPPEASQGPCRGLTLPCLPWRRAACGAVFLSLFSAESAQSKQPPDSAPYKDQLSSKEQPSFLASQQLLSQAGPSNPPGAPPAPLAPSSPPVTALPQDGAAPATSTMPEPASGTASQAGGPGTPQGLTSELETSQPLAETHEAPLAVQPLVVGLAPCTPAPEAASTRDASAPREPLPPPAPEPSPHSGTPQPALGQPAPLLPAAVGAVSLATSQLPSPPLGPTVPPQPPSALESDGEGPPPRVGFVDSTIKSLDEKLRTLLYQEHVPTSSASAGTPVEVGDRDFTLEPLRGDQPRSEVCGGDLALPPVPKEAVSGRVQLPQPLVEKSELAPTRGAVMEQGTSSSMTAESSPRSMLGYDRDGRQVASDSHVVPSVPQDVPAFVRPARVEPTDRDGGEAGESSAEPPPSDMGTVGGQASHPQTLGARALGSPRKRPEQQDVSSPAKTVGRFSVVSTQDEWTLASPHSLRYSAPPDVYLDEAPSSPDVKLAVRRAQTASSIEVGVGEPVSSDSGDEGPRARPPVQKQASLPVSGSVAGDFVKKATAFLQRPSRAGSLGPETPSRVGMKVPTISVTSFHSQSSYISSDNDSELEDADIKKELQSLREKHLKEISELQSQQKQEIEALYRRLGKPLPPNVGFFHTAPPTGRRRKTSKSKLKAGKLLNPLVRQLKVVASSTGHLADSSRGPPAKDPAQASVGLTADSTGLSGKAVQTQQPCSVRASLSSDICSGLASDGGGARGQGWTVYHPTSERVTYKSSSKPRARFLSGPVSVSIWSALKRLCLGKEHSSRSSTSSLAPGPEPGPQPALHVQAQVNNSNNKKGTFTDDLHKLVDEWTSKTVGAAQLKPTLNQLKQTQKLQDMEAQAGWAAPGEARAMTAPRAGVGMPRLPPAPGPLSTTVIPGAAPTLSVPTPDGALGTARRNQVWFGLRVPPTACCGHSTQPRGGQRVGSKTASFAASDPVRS

[7] = target: T3, Serine/threonine-protein kinase Chk1 (Homo sapiens) (UniProt O14757); experiment: Inhibition of CHK1 Lys2 labeling site harbouring DIKPENLLLDERDNLK in human A-375 cells at 0.05 uM by KiNativ Profiling analysis relative to control
T3 sequence (whole entry): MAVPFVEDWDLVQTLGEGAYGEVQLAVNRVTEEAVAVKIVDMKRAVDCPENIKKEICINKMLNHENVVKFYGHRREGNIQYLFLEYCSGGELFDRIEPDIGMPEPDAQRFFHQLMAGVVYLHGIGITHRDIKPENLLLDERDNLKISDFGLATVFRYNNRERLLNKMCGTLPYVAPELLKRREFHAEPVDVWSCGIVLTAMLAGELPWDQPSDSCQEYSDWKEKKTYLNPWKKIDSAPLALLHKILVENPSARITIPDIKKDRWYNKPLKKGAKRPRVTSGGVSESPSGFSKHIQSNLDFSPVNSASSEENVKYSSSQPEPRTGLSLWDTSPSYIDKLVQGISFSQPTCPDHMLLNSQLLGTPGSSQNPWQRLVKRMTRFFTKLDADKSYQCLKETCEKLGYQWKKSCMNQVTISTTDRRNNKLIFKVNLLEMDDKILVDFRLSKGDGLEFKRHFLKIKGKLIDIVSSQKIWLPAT

[8] = target: Tyrosine-protein kinase Fer (Homo sapiens, UniProt P16591); experiment: Inhibition of FER Lys1 labeling site harbouring TSVAVKTCKEDLPQELKin human A-375 cells at 0.05 uM by KiNativ Profiling analysis relative to control
[9] = target: MAP/microtubule affinity-regulating kinase 3 (Homo sapiens) (UniProt P27448); experiment: Inhibition of MARK3 Lys1 labeling site in human A-375 cells at 0.05 uM by KiNativ Profiling analysis relative to control
Sequence of MAP/microtubule affinity-regulating kinase 3 (Homo sapiens) (P27448 whole entry, looked up): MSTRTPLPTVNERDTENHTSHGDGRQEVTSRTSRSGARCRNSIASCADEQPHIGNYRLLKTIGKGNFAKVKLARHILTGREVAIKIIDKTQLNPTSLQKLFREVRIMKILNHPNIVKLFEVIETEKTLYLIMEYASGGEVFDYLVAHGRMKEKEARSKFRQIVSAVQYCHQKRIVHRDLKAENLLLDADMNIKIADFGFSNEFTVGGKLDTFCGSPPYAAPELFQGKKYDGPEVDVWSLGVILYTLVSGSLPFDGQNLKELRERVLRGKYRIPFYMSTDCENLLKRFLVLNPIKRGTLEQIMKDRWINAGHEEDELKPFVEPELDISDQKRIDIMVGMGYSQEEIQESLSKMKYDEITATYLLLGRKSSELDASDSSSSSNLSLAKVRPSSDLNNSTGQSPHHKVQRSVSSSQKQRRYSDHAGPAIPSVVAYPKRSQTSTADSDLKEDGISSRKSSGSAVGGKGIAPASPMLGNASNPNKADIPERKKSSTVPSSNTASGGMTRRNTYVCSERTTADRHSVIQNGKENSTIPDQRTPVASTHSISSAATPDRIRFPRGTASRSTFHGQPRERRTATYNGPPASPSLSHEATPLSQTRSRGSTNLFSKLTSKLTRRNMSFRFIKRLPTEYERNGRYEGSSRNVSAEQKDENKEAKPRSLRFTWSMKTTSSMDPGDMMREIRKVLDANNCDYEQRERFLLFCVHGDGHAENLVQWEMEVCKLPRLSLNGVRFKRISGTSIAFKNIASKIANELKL

[10] = target: Serine/threonine-protein kinase 38-like (Homo sapiens) (UniProt Q9Y2H1); experiment: Inhibition of NDR2 Lys2 labeling site in human A-375 cells at 0.05 uM by KiNativ Profiling analysis relative to control
Sequence of Serine/threonine-protein kinase 38-like (Homo sapiens) (Q9Y2H1 2-464 limits assumed): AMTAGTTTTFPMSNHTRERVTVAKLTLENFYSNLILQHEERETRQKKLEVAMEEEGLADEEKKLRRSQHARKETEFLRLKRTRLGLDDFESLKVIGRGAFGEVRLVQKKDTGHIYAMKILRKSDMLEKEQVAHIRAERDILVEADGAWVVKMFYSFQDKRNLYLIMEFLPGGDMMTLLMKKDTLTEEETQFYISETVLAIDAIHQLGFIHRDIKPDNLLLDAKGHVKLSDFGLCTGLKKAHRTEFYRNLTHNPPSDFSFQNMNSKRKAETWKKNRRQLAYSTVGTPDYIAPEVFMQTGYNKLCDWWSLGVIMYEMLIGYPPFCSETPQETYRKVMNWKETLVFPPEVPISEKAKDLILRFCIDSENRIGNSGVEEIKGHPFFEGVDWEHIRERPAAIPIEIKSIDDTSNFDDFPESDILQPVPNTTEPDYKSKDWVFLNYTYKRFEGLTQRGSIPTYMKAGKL

Sequence of Epidermal growth factor receptor (Homo sapiens) (P00533 whole entry): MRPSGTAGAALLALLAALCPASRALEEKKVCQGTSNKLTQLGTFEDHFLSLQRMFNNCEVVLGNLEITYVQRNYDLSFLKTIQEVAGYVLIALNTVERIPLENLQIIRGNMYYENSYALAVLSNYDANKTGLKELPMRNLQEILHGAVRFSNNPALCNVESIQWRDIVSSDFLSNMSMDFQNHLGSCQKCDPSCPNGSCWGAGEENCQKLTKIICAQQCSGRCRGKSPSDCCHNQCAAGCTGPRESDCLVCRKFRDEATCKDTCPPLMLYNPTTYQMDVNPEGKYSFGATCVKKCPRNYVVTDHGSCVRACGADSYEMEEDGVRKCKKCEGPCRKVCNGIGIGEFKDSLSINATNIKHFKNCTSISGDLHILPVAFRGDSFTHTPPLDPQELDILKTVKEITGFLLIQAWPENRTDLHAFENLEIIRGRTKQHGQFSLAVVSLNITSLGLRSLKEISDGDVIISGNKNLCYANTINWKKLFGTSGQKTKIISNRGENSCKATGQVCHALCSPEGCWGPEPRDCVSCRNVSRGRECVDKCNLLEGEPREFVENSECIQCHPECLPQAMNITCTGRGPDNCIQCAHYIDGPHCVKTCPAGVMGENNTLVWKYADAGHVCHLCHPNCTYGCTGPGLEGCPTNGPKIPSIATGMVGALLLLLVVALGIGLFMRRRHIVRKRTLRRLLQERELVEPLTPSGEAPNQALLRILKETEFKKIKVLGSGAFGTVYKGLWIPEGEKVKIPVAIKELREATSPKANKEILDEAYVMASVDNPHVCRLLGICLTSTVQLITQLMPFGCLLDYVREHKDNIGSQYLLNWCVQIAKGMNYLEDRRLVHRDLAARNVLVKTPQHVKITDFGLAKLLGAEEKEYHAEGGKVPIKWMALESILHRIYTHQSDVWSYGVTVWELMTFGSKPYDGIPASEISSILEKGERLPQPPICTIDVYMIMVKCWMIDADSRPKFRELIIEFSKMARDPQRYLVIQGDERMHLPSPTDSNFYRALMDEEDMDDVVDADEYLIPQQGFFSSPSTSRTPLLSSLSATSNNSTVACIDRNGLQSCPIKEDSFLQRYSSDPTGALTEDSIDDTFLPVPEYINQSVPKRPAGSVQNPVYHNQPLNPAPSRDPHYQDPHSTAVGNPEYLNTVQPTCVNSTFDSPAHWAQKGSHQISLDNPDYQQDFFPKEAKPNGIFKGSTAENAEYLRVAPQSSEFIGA

| SMILES | inhibition [1] [%] | inhibition [2] [%] | inhibition [3] [%] | inhibition [4] [%] | inhibition [5] [%] | inhibition [6] [%] | inhibition [7] [%] | inhibition [8] [%] | inhibition [9] [%] | inhibition [10] [%] |
| --- | --- | --- | --- | --- | --- | --- | --- | --- | --- | --- |
| CCN1CCN(Cc2ccc(NC(=O)c3ccc(C)c(/C=C/c4cnc5[nH]ccc5c4OC)c3)cc2C(F)(F)F)CC1 | 48.1 | -7.4 | 3.1 | 16.8 | -8.8 | 6.9 | 2.9 | 2.6 | 16 | 11.6 |
| CCN1CCN(Cc2ccc(NC(=O)c3ccc(C)c(Oc4ccnc5[nH]ccc45)c3)cc2C(F)(F)F)CC1 | 70.8 | 0.7 | 6.4 | 8.5 | -9.5 | 3.9 | 47.1 | 64.6 | -4.5 | 14.8 |
